{"source": "ChEMBL document CHEMBL5579886", "about": "“Selective Degradation of MLK3 by a Novel CEP1347-VHL-02 PROTAC Compound Limits the Oncogenic Potential of TNBC” (J Med Chem, 2024)", "key": {"[1]": {"biological_target": "T1, von Hippel-Lindau disease tumor suppressor/Mitogen-activated protein kinase kinase kinase 9 (Homo sapiens) (UniProt P80192+P40337)", "T1 sequence (P40337 whole entry, looked up)": "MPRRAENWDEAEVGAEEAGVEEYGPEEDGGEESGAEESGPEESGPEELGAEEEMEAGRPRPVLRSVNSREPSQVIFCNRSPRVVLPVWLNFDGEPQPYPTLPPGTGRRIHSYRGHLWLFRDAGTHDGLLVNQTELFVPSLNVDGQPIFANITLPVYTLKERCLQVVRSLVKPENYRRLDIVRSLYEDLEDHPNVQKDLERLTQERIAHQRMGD", "T1 sequence (P80192 whole entry, looked up)": "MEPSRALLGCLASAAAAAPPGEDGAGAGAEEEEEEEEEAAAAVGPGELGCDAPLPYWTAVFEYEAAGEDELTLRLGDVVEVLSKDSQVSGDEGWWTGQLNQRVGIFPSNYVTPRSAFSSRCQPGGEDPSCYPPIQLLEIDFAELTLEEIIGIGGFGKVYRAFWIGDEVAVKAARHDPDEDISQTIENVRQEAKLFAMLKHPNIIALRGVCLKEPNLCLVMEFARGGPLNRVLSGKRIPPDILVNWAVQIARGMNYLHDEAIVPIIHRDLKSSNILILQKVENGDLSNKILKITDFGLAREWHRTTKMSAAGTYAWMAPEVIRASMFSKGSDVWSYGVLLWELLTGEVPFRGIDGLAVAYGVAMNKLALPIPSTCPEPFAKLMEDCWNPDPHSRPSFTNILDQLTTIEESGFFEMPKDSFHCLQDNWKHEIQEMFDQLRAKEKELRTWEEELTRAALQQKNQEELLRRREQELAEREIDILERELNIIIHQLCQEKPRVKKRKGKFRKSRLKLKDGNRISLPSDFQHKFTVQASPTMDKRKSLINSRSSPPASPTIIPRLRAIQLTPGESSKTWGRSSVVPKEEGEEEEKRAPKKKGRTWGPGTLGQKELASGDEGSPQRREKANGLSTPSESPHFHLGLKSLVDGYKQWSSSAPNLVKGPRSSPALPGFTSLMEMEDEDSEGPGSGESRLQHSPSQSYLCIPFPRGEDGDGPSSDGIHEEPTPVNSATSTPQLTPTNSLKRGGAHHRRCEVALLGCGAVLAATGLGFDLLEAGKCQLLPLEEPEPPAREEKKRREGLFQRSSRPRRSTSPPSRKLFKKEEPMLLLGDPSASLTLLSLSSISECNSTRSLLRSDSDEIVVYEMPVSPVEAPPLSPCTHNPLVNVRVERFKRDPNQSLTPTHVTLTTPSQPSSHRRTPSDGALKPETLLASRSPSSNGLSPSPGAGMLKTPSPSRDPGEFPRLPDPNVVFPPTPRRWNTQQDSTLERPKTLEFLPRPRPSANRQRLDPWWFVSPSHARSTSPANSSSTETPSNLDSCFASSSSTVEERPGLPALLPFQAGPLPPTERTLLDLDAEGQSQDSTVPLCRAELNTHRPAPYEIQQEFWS", "experiment": "PROTAC activity at VHL/MLK1 in human MCF7 cells assessed as protein degradation at 1 uM incubated for 24 hrs by immunoblot analysis", "format": "cell-based", "outline": "(§1)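 Endogenous MLK1, MLK2 or MLK4 levels in MCF-7 and MDA-MB-468 cells. Cells were grown in high-glucose DMEM with 10% FBS, seeded at 100 000 cells/well and treated the next day for 24 h, with DMSO as control. Lysis was in RIPA with protease inhibitor, followed by 10% SDS-PAGE, nitrocellulose transfer and ECL immunoblot with GAPDH or β-actin as loading control.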"}, "MDA-MB-468 [2]": {"system": "MDA-MB-468", "experiment": "Growth inhibition of human MDA-MB-468 cell spheroids in hydrogel at 1 uM incubated for 10 days", "format": "functional, cell-based", "settings": "time 10.0 day", "outline": "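4000 cells plated on top of hydrogels and grown 10 days with 1 μM PROTAC or DMSO; spheroid formation and size scored.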"}, "[3]": {"biological_target": "T2, von Hippel-Lindau disease tumor suppressor/Mitogen-activated protein kinase kinase kinase 11 (Homo sapiens, UniProt Q16584+P40337)", "T2 sequence (P40337 whole entry, looked up)": "as the sequence (P40337 whole entry, looked up) above", "T2 sequence (Q16584 whole entry, looked up)": "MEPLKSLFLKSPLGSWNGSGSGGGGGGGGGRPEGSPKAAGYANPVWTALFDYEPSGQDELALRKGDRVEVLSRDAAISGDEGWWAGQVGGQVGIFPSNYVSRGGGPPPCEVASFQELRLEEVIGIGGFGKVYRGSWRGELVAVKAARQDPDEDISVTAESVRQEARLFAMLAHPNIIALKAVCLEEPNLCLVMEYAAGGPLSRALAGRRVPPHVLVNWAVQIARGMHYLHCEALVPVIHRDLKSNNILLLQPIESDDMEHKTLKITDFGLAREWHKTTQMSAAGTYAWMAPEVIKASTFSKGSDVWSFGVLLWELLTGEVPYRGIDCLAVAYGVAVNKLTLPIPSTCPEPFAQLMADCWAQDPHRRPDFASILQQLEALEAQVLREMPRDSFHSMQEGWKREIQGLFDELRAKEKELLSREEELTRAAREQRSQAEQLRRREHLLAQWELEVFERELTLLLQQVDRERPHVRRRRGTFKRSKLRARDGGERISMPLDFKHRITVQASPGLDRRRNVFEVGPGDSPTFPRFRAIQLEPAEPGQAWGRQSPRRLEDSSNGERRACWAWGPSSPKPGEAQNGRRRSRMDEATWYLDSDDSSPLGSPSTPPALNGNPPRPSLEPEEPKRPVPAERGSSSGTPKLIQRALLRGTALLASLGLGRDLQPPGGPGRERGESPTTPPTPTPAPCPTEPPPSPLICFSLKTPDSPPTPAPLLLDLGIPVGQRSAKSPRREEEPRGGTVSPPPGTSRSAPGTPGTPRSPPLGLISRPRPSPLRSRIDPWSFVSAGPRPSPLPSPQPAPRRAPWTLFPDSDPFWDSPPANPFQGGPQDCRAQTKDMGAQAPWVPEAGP", "experiment": "PROTAC activity at VHL/MLK3 in carfilzomib-treated human MDA-MB-468 cells assessed as protein degradation at 1 uM measured after 7 hrs by immunoblot analysis", "format": "cell-based", "outline": "(§2)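 MCF-7 and MDA-MB-468 cells were seeded at 100 000/well. The next day they were pretreated with 1 μM carfilzomib for 1 h, then treated with 1 μM PROTAC for 7 h, with DMSO as control. Endogenous MLK3 was measured by immunoblot of RIPA lysates.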"}, "[4]": {"biological_target": "T2, von Hippel-Lindau disease tumor suppressor/Mitogen-activated protein kinase kinase kinase 11", "experiment": "PROTAC activity at VHL/DOX-inducible MLK3 (unknown origin) overexpressed in human HCC1806 cells assessed as protein degradation at 0.25 uM incubated for 24 hrs by immunoblot analysis", "format": "cell-based"}, "MDA-MB-468 [5]": {"system": "MDA-MB-468", "experiment": "Effect on ERK pathway in human MDA-MB-468 cells at 1 uM measured after 24 hrs by immunoblot analysis", "format": "functional, cell-based"}, "[6]": {"biological_target": "T3, von Hippel-Lindau disease tumor suppressor/Mitogen-activated protein kinase kinase kinase 21 (Homo sapiens) (UniProt P40337+Q5TCX8)", "T3 sequence (P40337 whole entry, looked up)": "as the sequence (P40337 whole entry, looked up) above", "T3 sequence (Q5TCX8 whole entry, looked up)": "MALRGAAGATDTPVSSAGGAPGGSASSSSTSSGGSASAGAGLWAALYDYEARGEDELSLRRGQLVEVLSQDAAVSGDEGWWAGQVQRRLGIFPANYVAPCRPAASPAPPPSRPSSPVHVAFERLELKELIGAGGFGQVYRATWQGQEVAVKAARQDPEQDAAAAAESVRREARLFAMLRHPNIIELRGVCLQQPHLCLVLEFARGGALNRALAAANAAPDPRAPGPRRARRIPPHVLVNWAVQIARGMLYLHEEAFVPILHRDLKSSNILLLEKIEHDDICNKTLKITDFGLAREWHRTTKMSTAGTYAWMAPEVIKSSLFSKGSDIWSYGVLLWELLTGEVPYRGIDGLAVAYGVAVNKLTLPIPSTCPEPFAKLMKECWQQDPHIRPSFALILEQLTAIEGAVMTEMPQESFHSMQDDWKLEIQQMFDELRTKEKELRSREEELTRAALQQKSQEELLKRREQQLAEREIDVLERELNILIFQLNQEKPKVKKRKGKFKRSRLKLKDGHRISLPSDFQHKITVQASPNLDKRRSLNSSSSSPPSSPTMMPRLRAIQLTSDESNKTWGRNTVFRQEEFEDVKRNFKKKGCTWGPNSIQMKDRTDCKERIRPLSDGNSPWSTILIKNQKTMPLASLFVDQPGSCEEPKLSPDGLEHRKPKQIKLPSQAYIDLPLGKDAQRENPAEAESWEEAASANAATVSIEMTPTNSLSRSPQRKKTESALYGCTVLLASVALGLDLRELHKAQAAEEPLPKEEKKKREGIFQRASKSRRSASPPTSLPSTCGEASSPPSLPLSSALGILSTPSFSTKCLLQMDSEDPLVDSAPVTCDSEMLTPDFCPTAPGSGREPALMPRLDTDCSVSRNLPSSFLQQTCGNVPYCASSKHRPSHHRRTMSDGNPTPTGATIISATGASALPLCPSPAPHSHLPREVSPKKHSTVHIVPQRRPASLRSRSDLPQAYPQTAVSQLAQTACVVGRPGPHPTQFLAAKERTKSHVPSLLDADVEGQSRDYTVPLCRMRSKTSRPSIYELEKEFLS", "experiment": "PROTAC activity at IAP/MLK4 in human MCF7 cells assessed as protein degradation at 1 uM incubated for 24 hrs by immunoblot analysis", "format": "cell-based", "outline": "as §1"}, "[7]": {"biological_target": "T1, von Hippel-Lindau disease tumor suppressor/Mitogen-activated protein kinase kinase kinase 9 (Homo sapiens)", "experiment": "PROTAC activity at VHL/DOX-inducible MLK1 (unknown origin) overexpressed in human A-375 cells assessed as protein degradation at 0.1 to 5 uM incubated for 24 hrs by immunoblot analysis", "format": "cell-based", "settings": "dose 0.1-5 µM", "outline": "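A375 cells carried lentiviral DOX-inducible MLK1, MLK2 or MLK4 and were grown in RPMI-1640 with 10% FBS. Cells were seeded at 100 000/well and induced with 1 μg/mL DOX. After 24 h they were treated at 0.1–5 μM for 24 h, with DMSO as control. Levels were read by ECL immunoblot of RIPA lysates, with GAPDH or β-actin loading control.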"}, "MDA-MB-468 [8]": {"system": "MDA-MB-468", "experiment": "Induction of apoptosis in human MDA-MB-468 cells at 1 uM measured after 48 hrs by Annexin V-FITC/PI staining based flow cytometry", "format": "functional, cell-based", "outline": "(§3)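 Cells seeded at 50 000/well, treated 48 h with 1 μM PROTAC or DMSO; cells plus supernatant stained with Alexa Fluor488 Annexin V for 30 min at room temperature in the dark, PI added 5 min before flow cytometry. At least three repeats.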"}, "[9]": {"biological_target": "T2, von Hippel-Lindau disease tumor suppressor/Mitogen-activated protein kinase kinase kinase 11", "experiment": "PROTAC activity at VHL/MLK3 in human MDA-MB-468 cells assessed as protein degradation at 0.1 to 5 uM measured after 24 hrs by Western blot analysis relative to control", "format": "cell-based", "settings": "dose 0.1-5 µM", "outline": "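Endogenous MLK3: cells seeded at 100 000/well, treated next day for 24 h with PROTAC at 0.1–5 μM, DMSO control; immunoblot with GAPDH or β-actin loading control. Remaining MLK3 percentage plotted against concentration to derive DC50 and Dmax.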"}, "MDA-MB-468 [10]": {"system": "MDA-MB-468", "experiment": "Inhibition of colony formation in human MDA-MB-468 cells at 1 uM incubated for 15 days by crystal violet staining based analysis", "format": "functional, cell-based", "settings": "time 15.0 day", "outline": "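5000 cells per 6 cm plate in triplicate with 1 μM PROTAC or DMSO, medium changed every 5 days; colonies stained with crystal violet after 14–15 days. Three independent experiments, mean ± SD, unpaired t-test against control.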"}, "[11]": {"biological_target": "T2, von Hippel-Lindau disease tumor suppressor/Mitogen-activated protein kinase kinase kinase 11", "experiment": "PROTAC activity at VHL/MLK3 in human MCF7 cells assessed as protein degradation at 1 uM measured after 24 hrs by immunoblot analysis"}, "[12]": {"biological_target": "T2, von Hippel-Lindau disease tumor suppressor/Mitogen-activated protein kinase kinase kinase 11", "experiment": "PROTAC activity at VHL/DOX-inducible MLK3 (unknown origin) overexpressed in human HCC1806 cells assessed as protein degradation at 0.5 uM measured after 24 hrs by shotgun proteomic analysis", "format": "cell-based", "outline": "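HCC1806 cells with DOX-inducible MLK3 were seeded at 150 000/well and induced with DOX for 24 h, then treated with 0.5 μM PROTAC or DMSO for 24 h. Total lysates were chloroform/methanol precipitated, reduced and alkylated with TCEP/CAA, and trypsin-digested at 37 °C overnight. Shotgun LC-MS/MS followed, with log2 fold change and t-test p-values (n = 3).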"}, "[13]": {"experiment": "PROTAC activity at IAP/MLK1 in human MCF7 cells assessed as protein degradation at 1 uM incubated for 24 hrs by immunoblot analysis"}, "[14]": {"biological_target": "von Hippel-Lindau disease tumor suppressor/Mitogen-activated protein kinase kinase kinase 10 (Homo sapiens) (UniProt Q02779+P40337)", "sequence (P40337 whole entry, looked up)": "as the sequence (P40337 whole entry, looked up) above", "sequence (Q02779 whole entry, looked up)": "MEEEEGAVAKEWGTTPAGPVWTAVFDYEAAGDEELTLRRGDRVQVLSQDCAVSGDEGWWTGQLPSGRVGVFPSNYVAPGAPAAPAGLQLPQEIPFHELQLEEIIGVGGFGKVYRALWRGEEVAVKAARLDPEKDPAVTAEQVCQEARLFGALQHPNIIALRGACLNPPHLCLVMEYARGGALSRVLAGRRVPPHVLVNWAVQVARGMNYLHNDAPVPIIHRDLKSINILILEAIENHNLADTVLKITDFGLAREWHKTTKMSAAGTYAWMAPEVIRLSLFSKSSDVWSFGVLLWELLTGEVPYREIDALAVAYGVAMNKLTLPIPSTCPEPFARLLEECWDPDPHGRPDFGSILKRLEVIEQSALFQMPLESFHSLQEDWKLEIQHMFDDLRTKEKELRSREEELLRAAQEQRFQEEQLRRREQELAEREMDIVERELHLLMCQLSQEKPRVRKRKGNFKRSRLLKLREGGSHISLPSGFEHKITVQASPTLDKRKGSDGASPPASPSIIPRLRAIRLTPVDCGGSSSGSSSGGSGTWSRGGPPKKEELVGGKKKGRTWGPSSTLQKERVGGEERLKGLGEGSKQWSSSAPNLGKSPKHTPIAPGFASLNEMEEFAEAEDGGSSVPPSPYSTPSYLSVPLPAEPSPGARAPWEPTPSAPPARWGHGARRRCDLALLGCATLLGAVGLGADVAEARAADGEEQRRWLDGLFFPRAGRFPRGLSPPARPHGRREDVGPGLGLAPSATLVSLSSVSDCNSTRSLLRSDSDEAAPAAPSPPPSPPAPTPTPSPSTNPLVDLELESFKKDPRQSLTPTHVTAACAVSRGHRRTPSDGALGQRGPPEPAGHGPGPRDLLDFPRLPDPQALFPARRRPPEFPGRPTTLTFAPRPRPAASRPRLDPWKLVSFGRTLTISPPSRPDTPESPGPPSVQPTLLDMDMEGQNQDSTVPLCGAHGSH", "experiment": "PROTAC activity at IAP/MLK2 in human MDA-MB-468 cells assessed as protein degradation at 1 uM incubated for 24 hrs by immunoblot analysis", "format": "cell-based", "outline": "as §1"}, "MCF7 [15]": {"system": "MCF7", "experiment": "Induction of apoptosis in human MCF7 cells at 1 uM measured after 48 hrs by Annexin V-FITC/PI staining based flow cytometry", "format": "functional, cell-based", "outline": "as §3"}, "[16]": {"biological_target": "T2, von Hippel-Lindau disease tumor suppressor/Mitogen-activated protein kinase kinase kinase 11", "experiment": "PROTAC activity at VHL/MLK3 in carfilzomib-treated human MCF7 cells assessed as protein degradation at 1 uM measured after 7 hrs by immunoblot analysis", "format": "cell-based", "outline": "as §2"}, "MCF7 [17]": {"system": "MCF7", "experiment": "Effect on MLK3 mRNA level in human MCF7 cells at 1 uM measured after 24 hrs by RT-qPCR analysis", "format": "functional, cell-based", "outline": "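Total RNA extracted from MCF-7 and MDA-MB-468 cells 24 h after PROTAC treatment, purity and concentration checked spectrophotometrically, reverse transcribed to cDNA and MLK3 transcript quantified by RT-qPCR.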"}, "[18]": {"biological_target": "T3, von Hippel-Lindau disease tumor suppressor/Mitogen-activated protein kinase kinase kinase 21 (Homo sapiens)", "experiment": "PROTAC activity at VHL/MLK4 in human MCF7 cells assessed as protein degradation at 1 uM incubated for 24 hrs by immunoblot analysis", "format": "cell-based", "outline": "as §1"}, "[19]": {"biological_target": "T2, von Hippel-Lindau disease tumor suppressor/Mitogen-activated protein kinase kinase kinase 11", "experiment": "PROTAC activity at VHL/MLK3 in human MCF7 cells assessed as half life of protein degradation at 1 uM by Western blot analysis", "format": "cell-based", "outline": "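Endogenous MLK3: cells seeded at 100 000/well, treated next day with 1 μM PROTAC for 4–48 h, DMSO control; immunoblot with GAPDH or β-actin loading control. Remaining MLK3 quantified over time and t1/2 derived.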"}, "[20]": {"biological_target": "T2, von Hippel-Lindau disease tumor suppressor/Mitogen-activated protein kinase kinase kinase 11", "experiment": "PROTAC activity at VHL/MLK3 in human MDA-MB-468 cells assessed as protein degradation at 1 uM by Western blot analysis", "format": "cell-based", "settings": "time 4-48 hrs, TDE = time-dependent effect"}}, "note": "Activity calls are given as the source filed them. The rule behind the calls is not given here."}
{"molecule": "CCSCc1ccc2c(c1)c1c3c(c4c5cc(CSCC)ccc5n5c4c1n2[C@H]1C[C@](O)(C(=O)NCCOCCOCCOCC(=O)N[C@H](C(=O)N2C[C@H](O)C[C@H]2C(=O)N[C@@H](C)c2ccc(-c4scnc4C)cc2)C(C)(C)C)[C@]5(C)O1)CNC3=O", "values": [{"measurement": "Activity", "setting": "[1]", "result": "inactive"}, {"measurement": "growth inhibition (GI)", "setting": "MDA-MB-468 [2]", "result": "Active"}, {"measurement": "Activity", "setting": "[3]", "result": "inactive"}, {"measurement": "Activity", "setting": "[4]", "result": "Active"}, {"measurement": "Activity", "setting": "MDA-MB-468 [5]", "result": "inactive"}, {"measurement": "Activity", "setting": "[6]", "result": "inactive"}, {"measurement": "Activity", "setting": "[7]", "result": "inactive"}, {"measurement": "Activity", "setting": "MDA-MB-468 [8]", "result": "Active"}, {"measurement": "Emax", "setting": "[9]", "result": 63, "unit": "%"}, {"measurement": "inhibition", "setting": "MDA-MB-468 [10]", "result": "Active"}, {"measurement": "Activity", "setting": "[11]", "result": "Active"}, {"measurement": "Activity", "setting": "[12]", "result": "Active"}, {"measurement": "Activity", "setting": "[13]", "result": "inactive"}, {"measurement": "Activity", "setting": "[14]", "result": "inactive"}, {"measurement": "Activity", "setting": "MCF7 [15]", "result": "inactive"}, {"measurement": "Activity", "setting": "[16]", "result": "inactive"}, {"measurement": "Activity", "setting": "MCF7 [17]", "result": "inactive"}, {"measurement": "Activity", "setting": "[18]", "result": "inactive"}, {"measurement": "T1/2", "setting": "[19]", "result": 2.5, "unit": "h"}, {"measurement": "Activity", "setting": "[20]", "result": "Tde"}]}
